Assay results reported in ChEMBL document CHEMBL1123397, “Antiarrhythmic activity of 17 beta-aminoestratrienes. Comparison of 3-ols and 3-acetates with the corresponding 3-(3-amino-2-hydroxypropyl) ethers” (1986).
Values after ≈ are worked out from the molar mass of the structure shown. Active and inactive are the calls of the source. No cut-off for these calls is given here.

How the values were obtained:
[1] = test system: Rattus norvegicus; assay: Effect on heart rate on 1 min post isoprenaline induced tachycardia in the anesthetized rat at 2.0 mg/kg dose.; type: functional
Summary of the method: (§1)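 Test drug or vehicle was given i.v., and isoprenaline (10 µg/kg) 14 min later. Heart rate was read from the lead II ECG just before drug, at 14 min (pre-isoprenaline) and 1 min after isoprenaline. Compared by Student's t test; 7–12 animals per group; mean ± SEM.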

[2] = test system: Rattus norvegicus; assay: Effective dose that antagonized arrhythmias evoked by coronary artery ligation in the rat was measured at 1.0 mg/kg dose; type: functional
[3] = test system: Rattus norvegicus; assay: Effect on heart rate before isoprenaline induced tachycardia in the anesthetized rat at 2 mg/kg dose; type: functional; summary of the method: as §1
[4] = species: Cavia porcellus; assay: Concentration required to reduce maximum following frequencu (MFF) of isolated guinea pig atria by 25%; type: functional
Summary of the method: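 Guinea pig left atria in an organ bath of Krebs solution at 35 °C, gassed with carbogen, electrically driven, isometric contractions recorded. Drugs added cumulatively; maximum following frequency determined 6 min after each concentration. Concentration reducing MFF by 25% (EC25) calculated from six preparations.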

[5] = test system: Rattus norvegicus; assay: Effect on heart rate after isoprenaline induced tachycardia in the anesthetized rat at 2 mg/kg dose; type: functional
Summary of the method: (§2)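 Same ligation protocol in anaesthetised male Wistar rats. Heart rate was taken from the lead II ECG at three points: just before i.v. drug or vehicle, 14 min after it (just before isoprenaline 10 μg/kg), and 1 min after isoprenaline. Pre vs post rates and isoprenaline responses vs controls were compared by Student's t test. Mean ± SEM of 7-12 observations.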

[6] = species: Mus musculus; assay: ED 50 value against aconitine-induced arrhythmias in mice; IA is Inactive; type: functional, organism-based
Summary of the method: (§3)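 Anaesthetised mice were given test compound intraperitoneally, then aconitine intravenously to induce arrhythmia. At least three doses were tested in separate groups (n = 6-10). ED50 is the dose raising the arrhythmogenic aconitine dose 50% above the control requirement.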

[7] = species: Rattus norvegicus; assay: Maximum increase in heart rate evoked by isoprenaline.; type: functional; summary of the method: as §1
[8] = test system: Rattus norvegicus; assay: Antagonism of Ventricular Fibrilloflutter (VF) evoked by coronary artery ligation in the rat measured at 2 mg/kg dose; type: functional, Heart
Summary of the method: (§4)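 Male Wistar rats, anaesthetised and artificially ventilated, with left thoracotomy; silk suture under main left coronary artery. After stabilization, test drug or vehicle i.v.; 14 min later isoprenaline 10 μg/kg; 1 min after that the ligature was tightened and VF incidence recorded over 30 min. Carotid pressure and lead II ECG monitored continuously. 7-12 animals per group.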

[9] = test system: Rattus norvegicus; assay: Compound was tested for antagonism of Ventricular Fibrilloflutter (VF) evoked by coronary artery ligation in the rat measured at 0.05 mg/kg dose; type: functional, Heart; summary of the method: as §4
[10] = test system: Rattus norvegicus; assay: Compound was tested for antagonism of arrhythmias evoked by coronary artery ligation in the rat measured at 1 mg/kg dose; type: functional; summary of the method: as §4
[11] = test system: Rattus norvegicus; assay: Mean change in heart rate recorded 14 min after the administration of compound.; type: functional; summary of the method: as §1
[12] = species: Mus musculus; assay: ED 50 value against aconitine-induced arrhythmias in mice; type: functional; summary of the method: as §3
[13] = test system: Rattus norvegicus; assay: Compound was tested for antagonism of Ventricular Fibrilloflutter (VF) evoked by coronary artery ligation in the rat measured at 0.2 mg/kg dose; type: functional, Heart; summary of the method: as §4
[14] = test system: Rattus norvegicus; assay: Effect on heart rate before isoprenaline induced tachycardia in the anesthetized rat at 0.2 mg/kg dose; type: functional; summary of the method: as §2
[15] = test system: Rattus norvegicus; assay: Effect on heart rate 1 min post isoprenaline induced tachycardia in the anesthetized rat at 0.2 mg/kg dose.; type: functional; summary of the method: as §2
[16] = test system: Rattus norvegicus; assay: Compound that antagonized arrhythmias evoked by coronary artery ligation in the rat was measured at 0.2 mg/kg dose; type: functional; summary of the method: as §4
[17] = test system: Rattus norvegicus; assay: Compound that antagonized arrhythmias evoked by coronary artery ligation in the rat was measured at 0.05 mg/kg dose; type: functional; summary of the method: as §4
[18] = test system: Rattus norvegicus; assay: Effect on heart rate after isoprenaline induced tachycardia in the anesthetized rat at 1 mg/kg dose; type: functional; summary of the method: as §2
[19] = test system: Rattus norvegicus; assay: Effect on heart rate on 1 min post isoprenaline induced tachycardia in the anesthetized rat at 1 mg/kg dose.; type: functional; summary of the method: as §1
[20] = test system: Rattus norvegicus; assay: Effect on heart rate before isoprenaline induced tachycardia in the anesthetized rat at 1 mg/kg dose; type: functional; summary of the method: as §2
[21] = species: Rattus norvegicus; assay: Maximum increase in heart rate evoked by isoprenaline; type: functional; summary of the method: as §1
[22] = species: Cavia porcellus; assay: Compound was tested for antiarrhythmic activity (maximum rate of phase 0 depolarization- MRD) in guinea pig atria at 8(ug/mL) concentration; type: functional, Heart
Summary of the method: (§5)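 Guinea pig left atria pinned in a recording chamber, superfused with carbogen-gassed Krebs solution at 35 ± 0.5 °C and electrically stimulated. Transmembrane action potentials were recorded with conventional microelectrodes, giving RMP, AP height, APD50, APD90 and maximum rate of depolarization. Values are mean ± SEM from n cells across five preparations.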

[23] = species: Cavia porcellus; assay: Compound was tested for antiarrhythmic activity expressed as resting membrane potential (RMP) in guinea pig atria at 4 ug/mL concentration; type: functional; details: Heart; summary of the method: as §5
[24] = species: Cavia porcellus; assay: Compound was tested for antiarrhythmic activity (maximum rate of phase 0 depolarization- MRD) in guinea pig atria at 2(ug/mL) concentration; type: functional, Heart; summary of the method: as §5
[25] = species: Cavia porcellus; assay: Compound was tested for antiarrhythmic activity (time taken to reach 90% repolarization) in guinea pig atria at 2(ug/mL) concentration; type: functional, Heart; summary of the method: as §5
[26] = species: Cavia porcellus; assay: Compound was tested for antiarrhythmic activity expressed as action potential height (AP) in guinea pig atria at 8(ug/mL) concentration; type: functional, Heart; summary of the method: as §5
[27] = test system: Rattus norvegicus; assay: Compound that antagonized arrhythmias evoked by coronary artery ligation in the rat was measured at 1.0 mg/kg dose; type: functional; summary of the method: as §4
[28] = species: Cavia porcellus; assay: Compound was tested for antiarrhythmic activity expressed as action potential height (AP) in guinea pig atria at 2(ug/mL) concentration; type: functional, Heart; summary of the method: as §5
[29] = species: Cavia porcellus; assay: Compound was tested for antiarrhythmic activity (time taken to reach 50% repolarization) in guinea pig atria at 8(ug/mL) concentration; type: functional, Heart; summary of the method: as §5
[30] = species: Cavia porcellus; assay: Compound was tested for antiarrhythmic activity (time taken to reach 50% repolarization) in guinea pig atria at 4(ug/mL) concentration; type: functional, Heart; summary of the method: as §5
[31] = species: Cavia porcellus; assay: Compound was tested for antiarrhythmic activity (maximum rate of phase 0 depolarization- MRD) in guinea pig atria at 4(ug/mL) concentration; type: functional, Heart; summary of the method: as §5
[32] = species: Cavia porcellus; assay: Compound was tested for antiarrhythmic activity (time taken to reach 50% repolarization) in guinea pig atria at 2(ug/mL) concentration; type: functional, Heart; summary of the method: as §5
[33] = species: Cavia porcellus; assay: Compound was tested for antiarrhythmic activity (time taken to reach 90% repolarization) in guinea pig atria at 8(ug/mL) concentration; type: functional, Heart; summary of the method: as §5
[34] = species: Cavia porcellus; assay: Compound was tested for antiarrhythmic activity expressed as resting membrane potential (RMP) in guinea pig atria at 2 ug/mL concentration; type: functional; details: Heart; summary of the method: as §5
[35] = species: Cavia porcellus; assay: Compound was tested for antiarrhythmic activity expressed as action potential height (AP) in guinea pig atria at 4(ug/mL) concentration; type: functional, Heart; summary of the method: as §5
[36] = test system: Rattus norvegicus; assay: Effect of teh compound on heart rate on 1 min post isoprenaline induced tachycardia in the anesthetized rat at 2.0 mg/kg dose.; type: functional; summary of the method: as §2
[37] = test system: Rattus norvegicus; assay: Compound was tested for antagonism of Ventricular Fibrilloflutter (VF) evoked by coronary artery ligation in the rat measured at 1 mg/kg dose; type: functional, Heart; summary of the method: as §4
[38] = species: Cavia porcellus; assay: Compound was tested for antiarrhythmic activity expressed as resting membrane potential (RMP) in guinea pig atria at 8 ug/mL concentration; type: functional; details: Heart; summary of the method: as §5
[39] = species: Cavia porcellus; assay: Compound was tested for antiarrhythmic activity (time taken to reach 90% repolarization) in guinea pig atria at 4(ug/mL) concentration; type: functional, Heart; summary of the method: as §5
[40] = test system: Rattus norvegicus; assay: Effect on heart rate before isoprenaline induced tachycardia in the anesthetized rat at 0.5 mg/kg dose; type: functional; summary of the method: as §2
[41] = test system: Rattus norvegicus; assay: Effect on heart rate on 1 min post isoprenaline induced tachycardia in the anesthetized rat at 0.5 mg/kg dose.; type: functional; summary of the method: as §1
[42] = test system: Rattus norvegicus; assay: Effective dose of compound that antagonized arrhythmias evoked by coronary artery ligation in the rat was measured at 0.5 mg/kg dose; type: functional
[43] = test system: Rattus norvegicus; assay: Compound was tested for antagonism of Ventricular Fibrilloflutter (VF) evoked by coronary artery ligation in the rat measured at 0.5 mg/kg dose; type: functional, Heart; summary of the method: as §4
[44] = test system: Rattus norvegicus; assay: Effect on heart rate after isoprenaline induced tachycardia in the anesthetized rat at 0.5 mg/kg dose; type: functional; summary of the method: as §2

CNC1[C@H](O)C[C@H]2[C@@H]3CCc4cc(OCC(O)CNC(C)(C)C)ccc4[C@H]3CC[C@]12C (stereo partly specified)
Heart rate [1]: 302 beats min-1
ED50 [2]: 0.7 mg/kg
Heart rate [3]: 415 beats min-1
EC25 [4]: 38.6 mg/L (≈ 89.6 µM)
Heart rate [5]: 294 beats min-1
ED50 [6]: inactive
Increase [7]: 3%
VF [8]: 0%
VF [9]: 67%
VF [10]: 25%
Change [11]: -29.2%

CNC1[C@H](O)C[C@H]2[C@@H]3CCc4cc(OC(C)=O)ccc4[C@H]3CC[C@]12C (stereo partly specified)
ED50 [12]: 9 mg/kg
EC25 [4]: 5.06 mg/L (≈ 14.7 µM)
VF [13]: 29%
Heart rate [14]: 403 beats min-1
Increase [7]: 9.2%
Heart rate [15]: 392 beats min-1
ED50 at 0.2 mg/kg [16]: < 0.2 mg/kg
Change [11]: -10.9%

CCCNCC(O)COc1ccccc1C(=O)CCc1ccccc1 (stereo unspecified) [PROPAFENONE]
ED50 [17]: 0.7 mg/kg
ED50 [12]: 24.3 mg/kg
EC25 [4]: 1.85 mg/L (≈ 5.42 µM)
Increase [7]: 13.8%
Heart rate [18]: 391 beats min-1
Heart rate [19]: 445 beats min-1
Heart rate [20]: 443 beats min-1
Change [11]: -11.7%

CC(=O)Oc1ccc2c(c1)CC[C@@H]1[C@@H]2CC[C@]2(C)C(N(C)C)[C@H](O)C[C@@H]12 (stereo partly specified)
ED50 [12]: 6.5 mg/kg
EC25 [4]: 0.99 mg/L (≈ 2.77 µM)

CC(C)NCC(O)COc1ccc2c(c1)CC[C@@H]1[C@@H]2CC[C@]2(C)C(N(C)C)[C@H](O)C[C@@H]12 (stereo partly specified)
Increase [21]: 0%
MRD [22]: 139.3 V s-1
RMP [23]: 70.4 mV
MRD [24]: 139.5 V s-1
Heart rate [3]: 394 beats min-1
APD90 [25]: 69.8 ms
AP [26]: 79.5 mV
ED50 at 1 mg/kg [27]: < 1 mg/kg
EC25 [4]: 13.7 mg/L (≈ 31.8 µM)
Heart rate [5]: 366 beats min-1
AP [28]: 83.8 mV
APD50 [29]: 19.5 ms
ED50 [6]: inactive
APD50 [30]: 20.7 ms
MRD [31]: 124 V s-1
APD50 [32]: 26 ms
APD90 [33]: 64.9 ms
RMP [34]: 71 mV
AP [35]: 81.6 mV
Heart rate [36]: 366 beats min-1
VF [37]: 13%
RMP [38]: 69.1 mV
APD90 [39]: 64.8 ms
Change [11]: -7.1%

CN(C)C1[C@H](O)C[C@H]2[C@@H]3CCc4cc(O)ccc4[C@H]3CC[C@]12C (stereo partly specified)
Heart rate [40]: 442 beats min-1
Heart rate [41]: 490 beats min-1
MRD [22]: 30.5 V s-1
ED50 [42]: 0.15 mg/kg
RMP [23]: 71.8 mV
ED50 [12]: 11.5 mg/kg
MRD [24]: 86 V s-1
APD90 [25]: 70.9 ms
AP [26]: 69.9 mV
EC25 [4]: 1.86 mg/L (≈ 5.9 µM)
VF [43]: 13%
VF [13]: 33%
AP [28]: 78.9 mV
APD50 [29]: 43.5 ms
APD50 [30]: 29 ms
Increase [7]: 12.9%
Heart rate [44]: 434 beats min-1
MRD [31]: 60.1 V s-1
VF [8]: 0%
APD50 [32]: 29.6 ms
APD90 [33]: 98.9 ms
RMP [34]: 70.1 mV
AP [35]: 73.5 mV
RMP [38]: 69.3 mV
APD90 [39]: 74.2 ms
Change [11]: -1.8%

CNC1CC[C@H]2[C@@H]3CCc4cc(O)ccc4[C@H]3CC[C@]12C (stereo partly specified)
ED50 [12]: 8.2 mg/kg
EC25 [4]: 2.09 mg/L (≈ 7.32 µM)
